Experimental data from ChEMBL document CHEMBL3351539, “"On water" expedient synthesis of 3-indolyl-3-hydroxy oxindole derivatives and their anticancer activity in vitro” (Eur J Med Chem, 2014).
Converted amounts (≈) assume the structure as drawn. The source made the active and inactive calls. No cut-off for these calls is given here.

How the values were obtained:
[1] = tested on: A549; assay: Cytotoxicity against human A549 cells assessed as growth inhibition after 24 hrs by MTT assay; details: A549, 24 h
[2] = tested on: MCF7; assay: Ratio of etoposide IC50 to compound IC50 for human MCF7 cells assessed as growth inhibition after 24 hrs by MTT assay
[3] = Cytotoxicity against human U937 cells assessed as growth inhibition after 24 hrs by MTT assay; details: U-937, 24 h
[4] = tested on: MCF7; assay: Cytotoxicity against human MCF7 cells assessed as growth inhibition after 24 hrs by MTT assay; details: MCF7, 24 h
[5] = tested on: THP-1; assay: Cytotoxicity against human THP1 cells assessed as growth inhibition after 24 hrs by MTT assay; details: THP-1, 24 h
[6] = tested on: U-937; assay: Cytotoxicity against human U937 cells assessed as nuclear condensation at IC50 by light microscopy; type: functional, cell-based
Outline: (§1)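 U937 cells were exposed to one concentration per derivative and examined by light microscopy at 400X against untreated controls with intact cells. Cells were scored for shrinkage in cell size, nuclear condensation and formation of apoptotic bodies.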

[7] = tested on: U-937; assay: Ratio of etoposide IC50 to compound IC50 for human U937 cells assessed as growth inhibition after 24 hrs by MTT assay
[8] = tested on: U-937; assay: Cytotoxicity against human U937 cells assessed as shrinkage in cell size at IC50 by light microscopy; type: functional, cell-based
Outline: as §1

[9] = tested on: U-937; assay: Cytotoxicity against human U937 cells assessed as formation of apoptotic bodies at IC50 by light microscopy; type: functional, cell-based
Outline: as §1

## COc1ccc2[nH]cc(C3(O)C(=O)N(Cc4ccccc4Cl)c4ccccc43)c2c1 (centres undefined)
[1]
  IC50: 33.1 µg/mL (≈ 79 µM)
[2]
  Ratio IC50: 1
[3]
  IC50: 7.6 µg/mL (≈ 18.1 µM)
[4]
  IC50: 13.4 µg/mL (≈ 32.1 µM)
[5]
  IC50: 5.6 µg/mL (≈ 13.4 µM)

## O=C1Nc2ccc(Cl)cc2C1(O)c1c[nH]c2ccccc12 (centres undefined)
[3]
  IC50: 19.8 µg/mL (≈ 66.3 µM)

## Cc1ccc2[nH]cc(C3(O)C(=O)Nc4ccc(F)cc43)c2c1 (centres undefined)
[3]
  IC50: 35.5 µg/mL (≈ 120 µM)

## O=C1Nc2ccc(Cl)cc2C1(O)c1c[nH]c2ccc(Br)cc12 (centres undefined)
[1]
  IC50: 19.8 µg/mL (≈ 52.5 µM)
[3]
  IC50: 25.3 µg/mL (≈ 67 µM)
[4]
  IC50: 95.5 µg/mL (≈ 253 µM)
[5]
  IC50: 98.5 µg/mL (≈ 261 µM)

## O=C1N(Cc2ccccc2)c2ccccc2C1(O)c1c[nH]c2ccccc12 (centres undefined)
[1]
  IC50: 22.8 µg/mL (≈ 64.2 µM)
[3]
  IC50: 43 µg/mL (≈ 121 µM)
[5]
  IC50: 64.5 µg/mL (≈ 182 µM)

## O=C1N(Cc2ccc(Br)cc2)c2ccc(Cl)cc2C1(O)c1c[nH]c2ccc(Br)cc12 (centres undefined)
[1]
  IC50: 18.4 µg/mL (≈ 33.6 µM)
[3]
  IC50: 12.2 µg/mL (≈ 22.2 µM)
[4]
  IC50: 20.4 µg/mL (≈ 37.3 µM)
[5]
  IC50: 6.06 µg/mL (≈ 11.1 µM)

## O=C1Nc2ccc(OC(F)(F)F)cc2C1(O)c1c[nH]c2ccc(Br)cc12 (centres undefined)
[1]
  IC50: 13 µg/mL (≈ 30.4 µM)
[2]
  Ratio IC50: 1
[4]
  IC50: 5.47 µg/mL (≈ 12.8 µM)

## O=C1N(Cc2ccccc2)c2ccc(Cl)cc2C1(O)c1c[nH]c2ccccc12 (centres undefined)
[1]
  IC50: 18.3 µg/mL (≈ 47.1 µM)
[3]
  IC50: 4.33 µg/mL (≈ 11.1 µM)
[6]
  Activity: Active
[7]
  Ratio IC50: 0.5
[4]
  IC50: 24 µg/mL (≈ 61.8 µM)
[8]
  Activity: Active
[9]
  Activity: Active
[5]
  IC50: 5.03 µg/mL (≈ 12.9 µM)

## Cc1ccc2[nH]cc(C3(O)C(=O)Nc4ccc(I)cc43)c2c1 (centres undefined)
[1]
  IC50: 25.2 µg/mL (≈ 62.3 µM)
[3]
  IC50: 23.1 µg/mL (≈ 57.3 µM)
[4]
  IC50: 84.5 µg/mL (≈ 209 µM)
[5]
  IC50: 87.1 µg/mL (≈ 216 µM)

## O=C1Nc2c(Cl)cccc2C1(O)c1c[nH]c2ccccc12 (centres undefined)
[5]
  IC50: 86.1 µg/mL (≈ 288 µM)

## COc1ccc2[nH]cc(C3(O)C(=O)Nc4ccc(Cl)cc43)c2c1 (centres undefined)
[3]
  IC50: 39.8 µg/mL (≈ 121 µM)

## O=C1N(Cc2ccccc2Cl)c2ccc(Cl)cc2C1(O)c1c[nH]c2ccccc12 (centres undefined)
[1]
  IC50: 15.8 µg/mL (≈ 37.2 µM)
[3]
  IC50: 4.89 µg/mL (≈ 11.6 µM)
[7]
  Ratio IC50: 0.5
[4]
  IC50: 20.6 µg/mL (≈ 48.7 µM)
[5]
  IC50: 7.01 µg/mL (≈ 16.6 µM)

## COc1cc([C@@H]2c3cc4c(cc3[C@@H](O[C@@H]3O[C@@H]5CO[C@@H](C)O[C@H]5[C@H](O)[C@H]3O)[C@H]3COC(=O)[C@H]23)OCO4)cc(OC)c1O [ETOPOSIDE]
[1]
  IC50: 10.7 µg/mL (≈ 18.2 µM)
[3]
  IC50: 6.14 µg/mL (≈ 10.4 µM)
[4]
  IC50: 17.8 µg/mL (≈ 30.2 µM)

## COc1ccc2[nH]cc(C3(O)C(=O)Nc4ccc(F)cc43)c2c1 (centres undefined)
[3]
  IC50: 55.9 µg/mL (≈ 179 µM)

## O=C1N(Cc2ccccc2Cl)c2ccc(Cl)cc2C1(O)c1c[nH]c2ccc(Br)cc12 (centres undefined)
[1]
  IC50: 16.5 µg/mL (≈ 32.9 µM)
[3]
  IC50: 5.31 µg/mL (≈ 10.6 µM)
[7]
  Ratio IC50: 0.5
[4]
  IC50: 21.3 µg/mL (≈ 42.3 µM)
[5]
  IC50: 6.12 µg/mL (≈ 12.2 µM)

## O=C1Nc2ccc(Br)cc2C1(O)c1c[nH]c2ccccc12 (centres undefined)
[1]
  IC50: 72.5 µg/mL (≈ 211 µM)
[3]
  IC50: 19.3 µg/mL (≈ 56.2 µM)

## O=C1N(Cc2ccccc2)c2ccccc2C1(O)c1c[nH]c2ccc(Br)cc12 (centres undefined)
[1]
  IC50: 25.1 µg/mL (≈ 57.9 µM)
[3]
  IC50: 17.1 µg/mL (≈ 39.4 µM)
[4]
  IC50: 31.2 µg/mL (≈ 72.1 µM)
[5]
  IC50: 14.2 µg/mL (≈ 32.7 µM)

## O=C1Nc2ccc(OC(F)(F)F)cc2C1(O)c1c[nH]c2ccccc12 (centres undefined)
[3]
  IC50: 16.8 µg/mL (≈ 48.2 µM)
[4]
  IC50: 71.5 µg/mL (≈ 205 µM)
[5]
  IC50: 13.7 µg/mL (≈ 39.4 µM)

## Cc1ccc2c(c1)C(O)(c1c[nH]c3ccccc13)C(=O)N2 (centres undefined)
[3]
  IC50: 83.4 µg/mL (≈ 300 µM)

## O=C1Nc2ccc(I)cc2C1(O)c1c[nH]c2ccccc12 (centres undefined)
[3]
  IC50: 21.6 µg/mL (≈ 55.3 µM)

## O=C1Nc2ccc(Br)cc2C1(O)c1c[nH]c2ccc(Br)cc12 (centres undefined)
[1]
  IC50: 25.1 µg/mL (≈ 59.5 µM)
[3]
  IC50: 43.3 µg/mL (≈ 103 µM)
[4]
  IC50: 68.7 µg/mL (≈ 163 µM)
[5]
  IC50: 86.1 µg/mL (≈ 204 µM)

## O=C1Nc2ccc(I)cc2C1(O)c1c[nH]c2ccc(F)cc12 (centres undefined)
[1]
  IC50: 43.7 µg/mL (≈ 107 µM)
[5]
  IC50: 62.4 µg/mL (≈ 153 µM)

## COc1ccc2[nH]cc(C3(O)C(=O)N(Cc4ccccc4Cl)c4ccc(Cl)cc43)c2c1 (centres undefined)
[1]
  IC50: 14.1 µg/mL (≈ 31.1 µM)
[2]
  Ratio IC50: 1
[3]
  IC50: 6.07 µg/mL (≈ 13.4 µM)
[6]
  Activity: Active
[7]
  Ratio IC50: 0.5
[4]
  IC50: 10.8 µg/mL (≈ 23.9 µM)
[8]
  Activity: Active
[9]
  Activity: Active
[5]
  IC50: 4.27 µg/mL (≈ 9.42 µM)

## O=C1N(Cc2ccccc2Br)c2ccccc2C1(O)c1c[nH]c2ccc(Br)cc12 (centres undefined)
[1]
  IC50: 29.8 µg/mL (≈ 58.1 µM)
[3]
  IC50: 14.9 µg/mL (≈ 29.1 µM)
[4]
  IC50: 24.7 µg/mL (≈ 48.3 µM)
[5]
  IC50: 6.93 µg/mL (≈ 13.5 µM)

## O=C1N(Cc2ccccc2)c2ccc(Cl)cc2C1(O)c1c[nH]c2ccc(Br)cc12 (centres undefined)
[1]
  IC50: 13.3 µg/mL (≈ 28.5 µM)
[2]
  Ratio IC50: 1
[3]
  IC50: 8.02 µg/mL (≈ 17.1 µM)
[6]
  Activity: Active
[4]
  IC50: 8.64 µg/mL (≈ 18.5 µM)
[8]
  Activity: Active
[9]
  Activity: Active
[5]
  IC50: 7.12 µg/mL (≈ 15.2 µM)

## COc1ccc2[nH]cc(C3(O)C(=O)Nc4ccc(I)cc43)c2c1 (centres undefined)
[5]
  IC50: 69.2 µg/mL (≈ 165 µM)

## O=C1N(Cc2ccccc2Cl)c2ccccc2C1(O)c1c[nH]c2ccc(Br)cc12 (centres undefined)
[1]
  IC50: 16.2 µg/mL (≈ 34.5 µM)
[3]
  IC50: 7.16 µg/mL (≈ 15.3 µM)
[4]
  IC50: 22.3 µg/mL (≈ 47.7 µM)
[5]
  IC50: 7.37 µg/mL (≈ 15.8 µM)

## O=C1Nc2ccc(F)cc2C1(O)c1c[nH]c2ccccc12 (centres undefined)
[3]
  IC50: 43.7 µg/mL (≈ 155 µM)

## O=C1N(Cc2ccccc2Cl)c2ccccc2C1(O)c1c[nH]c2ccccc12 (centres undefined)
[1]
  IC50: 28.1 µg/mL (≈ 72.4 µM)
[3]
  IC50: 15 µg/mL (≈ 38.5 µM)
[4]
  IC50: 39.3 µg/mL (≈ 101 µM)
[5]
  IC50: 6.97 µg/mL (≈ 17.9 µM)

## CN1C(=O)C(O)(c2c[nH]c3ccccc23)c2ccccc21 (centres undefined)
[4]
  IC50: 49 µg/mL (≈ 176 µM)

## O=C1Nc2ccc(F)cc2C1(O)c1c[nH]c2ccc(Br)cc12 (centres undefined)
[5]
  IC50: 76 µg/mL (≈ 210 µM)
